Source: ChEMBL document CHEMBL3992541, “Combined treatment with zingerone and its novel derivative synergistically inhibits TGF-β1 induced epithelial-mesenchymal transition, migration and invasion of human hepatocellular carcinoma cells” (2017)
Active and inactive are the calls of the source. The calls are words filed in the database; no cut-off is given here.

Columns and labels:
SNU-182 [1] = assay: Inhibition of TGFbeta1-induced epithelial-mesenchymal transition in human SNU182 cells assessed as reduction in MMP2 mRNA expression at 12.5 uM preincubated for 2 hrs followed by TGFbeta1 addition measured after 48 hrs by qRT-PCR method; format: functional, cell-based
In short: (§1)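 SNU182 cells pretreated 2 h with single agents (12.5 or 40 µM) or the mixture (20 or 40 µM), then TGF-β 5 ng/ml for 48 h. MMP-2 and MMP-9 mRNA measured by RT-PCR with densitometry and by qRT-PCR, fold change by the 2^-ΔΔCt method. Mean±SD of triplicates.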

SNU-182 [2] = assay: (§2) Inhibition of TGFbeta1-induced epithelial-mesenchymal transition in human SNU182 cells assessed as reduction in MMP2 mRNA expression preincubated for 2 hrs followed by TGFbeta1 addition measured after 48 hrs in presence of zingerone by qRT-PCR method; format: functional, cell-based; in short: as §1
[3] = target: Mothers against decapentaplegic homolog 2 (Homo sapiens) (UniProt Q15796); assay: Inhibition of TGFbeta1-induced SMAD2 phosphorylation in human SNU182 cells at 20 to 40 uM preincubated for 2 hrs followed by TGFbeta1 addition measured after 48 hrs in presence of zingerone by Western blot method; format: cell-based
Sequence of Mothers against decapentaplegic homolog 2 (Homo sapiens) (Q15796 whole entry): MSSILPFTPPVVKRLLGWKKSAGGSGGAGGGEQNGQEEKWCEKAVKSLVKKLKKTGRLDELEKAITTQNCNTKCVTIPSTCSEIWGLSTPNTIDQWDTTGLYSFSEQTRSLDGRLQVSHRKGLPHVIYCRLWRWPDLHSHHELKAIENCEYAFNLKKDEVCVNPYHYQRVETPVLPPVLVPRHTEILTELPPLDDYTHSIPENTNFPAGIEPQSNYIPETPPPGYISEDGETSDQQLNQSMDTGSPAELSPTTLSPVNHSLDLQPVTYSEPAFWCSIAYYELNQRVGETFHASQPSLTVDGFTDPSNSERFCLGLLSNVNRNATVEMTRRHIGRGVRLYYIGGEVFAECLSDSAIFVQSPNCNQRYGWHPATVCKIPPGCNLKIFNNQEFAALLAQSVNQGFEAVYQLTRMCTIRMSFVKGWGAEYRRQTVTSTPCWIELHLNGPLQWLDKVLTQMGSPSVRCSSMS
In short: (§3)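 SNU182 cells given the mixture (20 and 40 µM) for 2 h, then TGF-β1 5 ng/ml for 48 h. Smad2/3 phosphorylation by Western blot, with total Smad2/3 as loading control.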

SNU-182 [4] = assay: Inhibition of TGFbeta1-induced epithelial-mesenchymal transition in human SNU182 cells assessed as reduction in MMP9 mRNA expression at 12.5 uM preincubated for 2 hrs followed by TGFbeta1 addition measured after 48 hrs by qRT-PCR method; format: functional, cell-based; in short: as §1
SNU-182 [5] = assay: Growth inhibition of human SNU182 cells assessed as cell survival at 12.5 uM after 48 hrs by CCK8 assay relative to control; format: functional; details: SNU-182, 48 h, read-out: Survival
In short: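 SNU182 human hepatocellular carcinoma cells were exposed to compound at 6.25, 12.5, 25, 50 and 100 µM in serum-free DMEM for 48 h. Viability was read by CCK-8, where WST-8 is reduced by cellular dehydrogenases to a soluble formazan, and expressed as survival relative to vehicle control. Values are mean±SD of triplicates.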

SNU-182 [6] = assay: Inhibition of TGFbeta1-induced epithelial-mesenchymal transition in human SNU182 cells assessed as reduction in MMP9 mRNA expression preincubated for 2 hrs followed by TGFbeta1 addition measured after 48 hrs in presence of zingerone by qRT-PCR method; format: functional, cell-based; in short: as §1
SNU-182 [7] = assay: Growth inhibition of human SNU182 cells after 48 hrs by CCK8 assay; format: functional, cell-based
SNU-182 [8] = assay: Inhibition of TGFbeta1-induced epithelial-mesenchymal transition in human SNU182 cells assessed as reduction in MMP2 activity measured after 48 hrs in presence of zingerone by gelatin zymography assay; format: functional, cell-based
In short: (§4)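 Cells serum-starved overnight in 0.2% FBS medium, then left untreated or given TGF-β 5 ng/ml and/or the mixture for 48 h. MMP-2 and MMP-9 activity in conditioned medium determined by gelatin zymography.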

SNU-182 [9] = assay: Inhibition of TGFbeta1-induced migration in human SNU182 cells at 40 uM measured after 48 hrs in presence of zingerone by wound healing assay; format: functional, cell-based
In short: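 Wound healing: SNU182 monolayers at about 90% confluence scratched with a pipette tip and washed. Medium with TGF-β1, with or without 40 µM mixture, then added. Wound imaged at 0 and 48 h; relative motility from cell surface area. Mean±SD of triplicates.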

SNU-182 [10] = assay: Inhibition of TGFbeta1-induced invasion in human SNU182 cells at 40 uM measured after 48 hrs in presence of zingerone by microscopic method; format: functional, cell-based
In short: (§5)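 Matrigel invasion chamber: SNU182 cells in the inner chamber received TGF-β1 with or without the mixture for 48 h. Cells on the lower surface stained, imaged at 200×, and counted. Mean±SD of triplicates.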

SNU-182 [11] = assay: Inhibition of TGFbeta1-induced epithelial-mesenchymal transition in human SNU182 cells assessed as reduction in mesenchymal phenotype preincubated for 2 hrs followed by TGFbeta1 addition measured after 48 hrs in presence of zingerone; format: functional, cell-based
In short: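 Cells preincubated 2 h in serum-free medium with the mixture (20 and 40 µM), then treated with TGF-β1 5 ng/ml for 48 h. Morphology (spindle-like, elongated shape, scattering) assessed by microscopy.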

SNU-182 [12] = assay: Inhibition of TGFbeta1-induced epithelial-mesenchymal transition in human SNU182 cells assessed as reduction in upregulation of N-cadherin expression preincubated for 2 hrs followed by TGFbeta1 addition measured after 48 hrs in presence of zingerone by Western blot method; format: functional, cell-based
In short: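 Pretreatment of SNU182 cells with the mixture at 20 and 40 µM for 2 h in serum-free medium, followed by TGF-β1 5 ng/ml for 48 h. N-cadherin and Snail detected by Western blot against GAPDH.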

SNU-182 [13] = assay: as §2, with “(E)-1-(9-Ethyl-9H-carbazol-3-yl)-5-(4-hydroxy-3-methoxyphenyl)pent-1-en-3-one” for “zingerone”; format: functional, cell-based; in short: as §1
SNU-182 [14] = assay: Inhibition of TGFbeta1-induced epithelial-mesenchymal transition in human SNU182 cells assessed as reduction in MMP2 activity measured after 48 hrs in presence of (E)-1-(9-Ethyl-9H-carbazol-3-yl)-5-(4-hydroxy-3-methoxyphenyl)pent-1-en-3-one by gelatin zymography assay; format: functional, cell-based; in short: as §4
SNU-182 [15] = assay: Inhibition of TGFbeta1-induced invasion in human SNU182 cells at 40 uM measured after 48 hrs in presence of (E)-1-(9-Ethyl-9H-carbazol-3-yl)-5-(4-hydroxy-3-methoxyphenyl)pent-1-en-3-one by microscopic method; format: functional, cell-based; in short: as §5
Homo sapiens [16] = organism: Homo sapiens; assay: Inhibition of TGFbeta1-induced NF-kB binding activity in human SNU182 cells at 20 to 40 uM measured after 48 hrs in presence of (E)-1-(9-Ethyl-9H-carbazol-3-yl)-5-(4-hydroxy-3-methoxyphenyl)pent-1-en-3-one by luciferase reporter gene assay; format: cell-based
In short: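 Cells transfected with pGL4.32-NF-κB-RE-Luc or empty pGL4.32, then treated with the mixture and/or TGF-β1. Luciferase reporter activity read. Mean±SD of triplicates.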

[17] = target: Mothers against decapentaplegic homolog 2 (Homo sapiens) (UniProt Q15796); assay: Inhibition of TGFbeta1-induced SMAD2 phosphorylation in human SNU182 cells at 20 to 40 uM preincubated for 2 hrs followed by TGFbeta1 addition measured after 48 hrs in presence of (E)-1-(9-Ethyl-9H-carbazol-3-yl)-5-(4-hydroxy-3-methoxyphenyl)pent-1-en-3-one by Western blot method; format: cell-based; in short: as §3
SNU-182 [18] = assay: Inhibition of TGFbeta1-induced epithelial-mesenchymal transition in human SNU182 cells assessed as reduction in MMP9 mRNA expression at 40 uM preincubated for 2 hrs followed by TGFbeta1 addition measured after 48 hrs by qRT-PCR method; format: functional, cell-based; in short: as §1
Homo sapiens [19] = organism: Homo sapiens; assay: Inhibition of TGFbeta1-induced NF-kB nuclear translocation in human SNU182 cells preincubated for 2 hrs followed by TGFbeta1 addition measured after 12 hrs in presence of (E)-1-(9-Ethyl-9H-carbazol-3-yl)-5-(4-hydroxy-3-methoxyphenyl)pent-1-en-3-one by Western blot method; format: cell-based
In short: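 Mixture added to SNU182 cells for 2 h before TGF-β1 for 12 h. Cytosolic and nuclear fractions analysed by Western blot for NF-κB, with COX4 as cytosolic and Lamin B1 as nuclear marker.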

| inhibition [17] | SMILES | inhibition (SNU-182 [1]) | inhibition (SNU-182 [2]) | inhibition [3] | inhibition (SNU-182 [4]) | viability at 12.5 µM (SNU-182 [5]) [%] | inhibition (SNU-182 [6]) | growth inhibition (GI) (SNU-182 [7]) | inhibition (SNU-182 [8]) | inhibition (SNU-182 [9]) | inhibition (SNU-182 [10]) | inhibition (SNU-182 [11]) | inhibition (SNU-182 [12]) | inhibition (SNU-182 [13]) | inhibition (SNU-182 [14]) | inhibition (SNU-182 [15]) | inhibition (Homo sapiens [16]) | inhibition (SNU-182 [18]) | inhibition (Homo sapiens [19]) |
| --- | --- | --- | --- | --- | --- | --- | --- | --- | --- | --- | --- | --- | --- | --- | --- | --- | --- | --- | --- |
| – | CCn1c2ccccc2c2cc(/C=C/C(=O)CCc3ccc(O)c(OC)c3)ccc21 | inactive | Dose-dependent effect | Active | inactive | > 90 | Dose-dependent effect | Dose-dependent effect | Active | Active | Active | Dose-dependent effect | Dose-dependent effect | – | – | – | – | – | – |
| Active | COc1cc(CCC(C)=O)ccc1O | – | – | – | – | – | – | – | – | – | – | – | – | Dose-dependent effect | Active | Active | Active | inactive | Dose-dependent effect |
